Compound activity: PubChem, several laboratories
Cav32 inh: Cav3.2 calcium influx blockers – cell-based, Fluo-4 calcium fluorescence, FDSS, MLSMR library, primary screen; Cav3.2-expressing cells; hits give low values; B-score at 10 µM; 100,000 tested, 4% active; AID 449739, 2010;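 active = single-dose well whose peak fluorescence ratio is a statistical outlier from its plate by either plate-standardised score or position-corrected B-score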
EphB4 ephrin blk: EphB4-ephrin-B2 interaction antagonists, primary screen, biochemical, TNYL-RAW peptide probe, fluorescence polarization. EphB4 LBD / TNYL-RAW-Alexa532 peptide. Ephrin type-B receptor 4 (Homo sapiens), P54760. 97,000 tested, 0.15% active. inhibition, % at 7 µM;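 active = inhibition above the screen-wide mean inhibition plus 3 SD, cut at about 15% in these data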;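 also: 0% = DMSO wells and 100% = excess unlabeled TNYL-RAW peptide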
Plk1 PBD FP: Plk1 polo box domain binding inhibitors, primary screen, biochemical, fluorescence polarization. Serine/threonine-protein kinase PLK1 (Homo sapiens), P53350. Plk1 PBD phosphopeptide binding. inhibition, %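 (tested at about 20 µM)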. 97,000 tested, 0.13% active. AID 693, 2007; in the data active = inhibition above about 34%, passing the limit was not always enough
HIV Rev-RRE inh: HIV-1 Rev-RRE binding inhibitors, primary screen, biochemical, FRET, protein-RNA interaction; P05866; Rev peptide-RRE RNA binding; inhibition, % at 8 µM; 97,000 tested, 0.79% active;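 active = inhibition above the screen-wide mean plus 3 SD, cut at about 35% in these data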;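 also: 0% = median DMSO wells and 100% = median Neomycin B control wells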
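System: Cy5-labelled duplex RRE RNA binding fluorescein-labelled HIV Rev peptide; Signal: fluorescein-to-Cy5 FRET, 480 nm excitation; Also added: labelled Rev peptide; Compound: one concentration, 8 µM nominal; Buffer or medium: HEPES pH 7.5 salt buffer with EDTA; Read-out: % inhibition of FRET ratio versus controls; Schedule: 5 min preincubation and 15 min binding, 25 °C.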
FAK inh: FAK kinase inhibitors, primary screen, biochemical. AID 727, 2007. 97,000 tested, 0.84% active. Focal adhesion kinase 1 (Homo sapiens), Q05397. biochemical FAK kinase activity assay. inhibition, %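 (tested at 7 µM)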; in the data active = inhibition above about 19%;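 also: 0% = DMSO and 100% = reference compound high control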
PLK1 kinase inh: human PLK1 kinase inhibitors, primary screen, biochemical, TR-FRET; Serine/threonine-protein kinase PLK1 (Homo sapiens), P53350; recombinant PLK1 kinase, TR-FRET peptide phosphorylation; inhibition, % at 10 µM; 97,000 tested, 0.53% active;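 active = inhibition of 50% or more in the single-concentration screen; inactive = inhibition below 50%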;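 also: 0% = DMSO max control and 100% = H-89 dihydrochloride min control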
* = called active by the depositor; . = no result given; [ ] = another dose, or the depositor's remark. Shown are actives, neighbours in structure and some others; about 5.3% of the full set was active somewhere.

SMILES	Cav32 inh	EphB4 ephrin blk	Plk1 PBD FP	HIV Rev-RRE inh	FAK inh	PLK1 kinase inh
COc1ccccc1NC(=O)CSc1nnnn1Cc1ccccc1	-0.48	0	-1	1	0	14
COC(=O)C(C)N(C(=O)c1ccc(Cl)cc1)c1c(C)cccc1C (centres undefined)	-6.6*	-3	-2	3	0	-11
COc1cccc(CNc2ccc(N3CCC(C)CC3)cc2)c1OC	-7.7*	0	-27	2	5	-8
O=C1c2ccccc2S(=O)(=O)c2cc(N3CCC4(CC3)OCCO4)ccc21	-0.84	.	.	.	.	.
CCOC(=O)/C(C#N)=C1\C=CN(C)C(C)=N1	0.066	-5	-1	3	-1	-10
CCSc1nc2ccccc2n1Cc1ccccc1F	-5*	-7	15	19	-1	-11
CCCCC1(Cc2ccc([N+](=O)[O-])cc2)C(=O)N(c2ccccc2)N(c2ccccc2)C1=O	-4.8*	-2	-29	9	-5	-7
CS(=O)(=O)N(CC(=O)N1CCN(c2ccccc2)CC1)c1ccc(Cl)c(C(F)(F)F)c1	-5.3*	-4	-17	12	0	-1
Cc1ccc(C(=O)NNC(=S)NC(=O)c2ccc(Cl)cc2Cl)cc1	-3.2	-1	-8	3	-4	-16
CCCCOc1cccc(C(=O)NNC(=S)NC2CCCCC2)c1	-5.8*	4	-7	-4	-11	-9
CCN(CC)S(=O)(=O)c1ccc(N(C)Cc2cccnc2)nc1	0.48	-4	-1	6	-2	2
CC(=O)N1CCN=C1SCc1cccc(C(F)(F)F)c1	0.14	-1	4	8	2	-4
C#CCNC(=O)C1=C[C@@H](c2coc3ccccc3c2=O)C[C@@H](OCc2ccc(CO)cc2)O1	-2.4	.	.	.	.	.
CCOC(=O)c1nnn(-c2nonc2N)c1-c1ccc(OC)cc1	-0.17	-4	4	3	10	1
CCCC1=C(C(=O)OCC)C(c2ccccc2OC)NC(=O)N1 (centres undefined)	0.11	-2	-5	3	0	-13
Nc1cc(-c2ccccc2)nn1S(=O)(=O)c1ccc(F)cc1	-7.2*	1	27	4	5	-2
C=CCn1c(=O)/c(=C/c2ccc(C)o2)s/c1=C(/C#N)C(=O)c1ccccc1	-3.7	2	-71	118*[fluorescence artefact?]	-5	-12
COc1ccc(OC)c(-n2c(SCC(=O)Nc3cc(C)on3)nnc2-c2c[nH]c3ccccc23)c1	-2.5	1	-5	5	0	68*
CN1CCN(CC(O)COc2ccc(OCC(O)CN3CCN(C)CC3)cc2)CC1 (centres undefined)	1.3	6	-14	7	9	-18
Cc1ccccc1C1CC(c2ccccc2OC(F)F)Nc2ncnn21 (centres undefined)	-4.1*	.	.	.	.	.
OCCN1CCN(CCCN2c3ccccc3Sc3ccc(C(F)(F)F)cc32)CC1	0.11	.	.	.	.	.
CCCCn1nc(NC(=O)c2cccs2)c2cc3cc(OC)ccc3nc21	-4.8*	0	17	20	9	4
CC([NH2+][O-])C(C)(C)NO (centres undefined)	0.48	-2	-6	-1	-1	-12
CCOC(=O)c1c(-c2cccc(C)c2)csc1NC(=O)C1CC=CCC1C(=O)O (centres undefined)	-8.9*	-3	-11	-1	-2	-12
CC[C@H](C)[C@@H](NC(=O)O[C@@H]1C(=O)c2cc(Br)ccc2O[C@H]1c1ccc2c(c1)OCO2)C(=O)OC	-1.1	.	.	.	.	.
SMILES	Cav32 inh	EphB4 ephrin blk	Plk1 PBD FP	HIV Rev-RRE inh	FAK inh	PLK1 kinase inh
COC(=O)c1ccc(NC(=O)CSc2nnc(C(C)NC(=O)c3ccccc3Cl)n2C)cc1 (centres undefined)	0.99	12	-5	10	7	-7
N#Cc1c(-c2ccccc2)cc(-c2ccco2)c(C#N)c1N	.	-6	3	37*	3	-6
O=C(NCCc1c[nH]c2ccccc12)C(=O)NCC1OCCN1S(=O)(=O)c1ccc(Cl)cc1 (centres undefined)	-7.1*	.	.	.	.	.
O=C(Nc1nc(-c2ccccc2)cs1)C1CCCN(S(=O)(=O)c2cccc([N+](=O)[O-])c2)C1 (centres undefined)	-6.1*	0	-3	5	0	-8
COC(=O)c1ccc(NC(=S)N2CCN(Cc3cccc(C)c3)CC2)cc1	-4.4*	4	5	-4	1	-8
CCCCSc1nc2c(cc1C#N)CCC2	-1.4	-7	20	13	0	-10
Cc1ccc(OCCN2CCN(c3ncnc4sc(C)c(C)c34)CC2)cc1	-3.6*	12	-4	7	1	2
Cc1c(C(=O)N2CCCCC2)sc(NC(=O)C23CC4CC(CC(C4)C2)C3)c1C#N	-0.017	7	-2	8	2	-7
Clc1ccc(Oc2nc(Oc3ccc(Cl)cc3)nc(N3CCOCC3)n2)cc1	-3.7	-5	-11	9	-9	-13
O=c1[nH]cnc2nn(-c3ccccc3)nc12	-3.7*	.	.	.	.	.
COc1ccc(Cl)cc1NC(=O)CCc1ccccc1	-4.6*	8	-29	6	-2	-8
CCN(CC)S(=O)(=O)c1ccc(C(=O)Nc2ncn(Cc3ccccc3)n2)cc1	0.64	-8	19	24	2	-19
Cc1ccc(NC(=S)NC(NC(=O)c2ccccc2C)C(Cl)(Cl)Cl)c(C)c1 (centres undefined)	-7.1*	10	25	0	5	-5
Cc1sc(NC(=O)CSc2nnnn2C2CCCCC2)c(C#N)c1C	.	-1	-27	4	-1	-7
CC(=O)c1ccc(N2CCN(C(=O)c3ccc(Br)cc3)CC2)c(F)c1	-0.43	21*	13	15	3	-3
CCOc1cc(C(=S)N2CCCCC2)ccc1OCC(=O)NCc1ccccc1	-0.23	2	6	11	-3	-3
CCn1c(SCC(=O)Nc2sc3c(c2C#N)CCCC3)nnc1-c1ccncc1	0.077	17*	-13	12	3	-2
C#CCOCCOCCOCCNc1nc(N2CCN(C(=O)C([C@@H](C)CC)n3cc(C(N)COC(=O)C(F)(F)F)nn3)CC2)nc(N2CCN(C(=O)[C@H](CCCCN)n3cc(C(N)[C@H](C)CC)nn3)CC2)n1 (some centres undefined)	0.26	.	.	.	.	.
CC1CCN(C(=O)c2[nH]cnc2C(=O)N[C@@H](C)C(=O)OCc2ccccc2)CC1	1.2	.	.	.	.	.
